The values that follow come from ChEMBL document CHEMBL1240339, “Raft nanodomains contribute to Akt/PKB plasma membrane recruitment and activation” (Nat Chem Biol, 2008).

In general, inhibition refers to the change of the read-out against control, counted positive when it falls.

Format in all cases: cell-based
The species named for test [1] is Mus musculus. As to the kind of experiment: Inhibition of CD-28 triggered Ras/MAPK in mouse DWT6.11 cells by immunoblotting analysis. In a few lines: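 DWT6.11 cells were pretreated with myriocin (25 µM, 48 h in complete medium, then serum-starved 14–18 h). They were stimulated or not with CD28 monoclonal antibody. The Ras/MAPK pathway was read as ERK phosphorylation by immunoblotting.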
Background: Immunoblotting shows a protein as a band on a membrane.

Test [2] is filed under the species Mus musculus. As to the kind of experiment: Inhibition of serine palmitoyltransferase in mouse DWT6.11 cells assessed as cholesterol level at 25 uM after 14 to 18 hrs by fluorescence correlation spectroscopy relative to control. Also on record: scale not given: the % may be the effect or the level left.
For test [3], the species on record is Mus musculus. As to the kind of experiment: Inhibition of serine palmitoyltransferase in mouse DWT6.11 cells assessed as sphingomyelin level at 25 uM after 14 to 18 hrs by fluorescence correlation spectroscopy relative to control. On the set-up: scale not given: the % may be the effect or the level left.
The subject of test [4] is Jurkat. As to the kind of experiment: Inhibition of serine palmitoyltransferase in human Jurkat JA16 cells assessed as lateral diffusion of the outer membrane leaflet-linked FL-PE nanodomain at 25 uM after 14 to 18 hrs by fluorescence correlation spectroscopy.
The subject of test [5] is Jurkat. The test is described as follows: Inhibition of serine palmitoyltransferase in human Jurkat JA16 cells assessed as sphingomyelin level at 25 uM after 14 to 18 hrs by fluorescence correlation spectroscopy relative to control. On the set-up: scale not given: the % may be the effect or the level left.
Test [6] deals with COS-7. The test is described as follows: Inhibition of serine palmitoyltransferase in african green monkey COS7 cells assessed as cholesterol level at 10 uM after 14 to 18 hrs by fluorescence correlation spectroscopy relative to control. Also on record: scale not given: the % may be the effect or the level left. The settings on record: Chlorocebus aethiops.
The target of test [7] is T1, Squalene synthase (Homo sapiens) (UniProt P37268).
T1 sequence (whole entry): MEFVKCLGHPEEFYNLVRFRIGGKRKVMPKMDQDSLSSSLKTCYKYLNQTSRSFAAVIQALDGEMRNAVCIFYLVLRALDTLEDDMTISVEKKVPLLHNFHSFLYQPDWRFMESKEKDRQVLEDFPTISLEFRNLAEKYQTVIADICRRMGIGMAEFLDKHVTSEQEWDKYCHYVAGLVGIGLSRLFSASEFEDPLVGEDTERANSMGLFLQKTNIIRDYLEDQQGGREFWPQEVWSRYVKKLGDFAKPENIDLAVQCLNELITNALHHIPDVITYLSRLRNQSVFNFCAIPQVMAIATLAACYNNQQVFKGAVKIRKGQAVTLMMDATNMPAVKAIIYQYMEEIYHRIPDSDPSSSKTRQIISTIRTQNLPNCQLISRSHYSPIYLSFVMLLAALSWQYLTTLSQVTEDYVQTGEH
As to the kind of experiment: Inhibition of squalene synthase in human Jurkat JA16 cells assessed as cholesterol level at 25 uM after 14 to 18 hrs by fluorescence correlation spectroscopy relative to control. Also on record: scale not given: the % may be the effect or the level left.

Test [8] has as its target RAC-alpha serine/threonine-protein kinase (Mus musculus) (UniProt P31750). As to the kind of experiment: Inhibition of CD-28 triggered Akt phosphorylation in mouse DWT6.11 cells assessed as enzyme phosphorylation at Ser473 by immunoblotting relative to control. The settings on record: concentration not given here. In a few lines:
(§1)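 DWT6.11 mouse T cells were given 25 µM myriocin for 48 h in complete medium, then serum-starved 14–18 h with 25 µM myriocin, then stimulated with CD28 monoclonal antibody. Akt Thr308 and Ser473 phosphorylation induction was quantified by immunoblotting as % of untreated cells, mean ± s.d., n = 3.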

The subject of test [9] is COS-7. The test is described as follows: Inhibition of serine palmitoyltransferase in african green monkey COS7 cells assessed as sphingomyelin level at 10 uM after 14 to 18 hrs by fluorescence correlation spectroscopy relative to control. Particulars: Chlorocebus aethiops. Also on record: scale not given: the % may be the effect or the level left.
Test [10] has as its target RAC-alpha serine/threonine-protein kinase (Mus musculus) (UniProt P31750). As to the kind of experiment: Inhibition of CD-28 triggered Akt phosphorylation in mouse DWT6.11 cells assessed as enzyme phosphorylation at Thr308 by immunoblotting relative to control. The settings on record: concentration not given here. In a few lines:
as §1

Test [11] has as its target T2, Squalene synthase (Mus musculus) (UniProt P53798).
T2 sequence (whole entry): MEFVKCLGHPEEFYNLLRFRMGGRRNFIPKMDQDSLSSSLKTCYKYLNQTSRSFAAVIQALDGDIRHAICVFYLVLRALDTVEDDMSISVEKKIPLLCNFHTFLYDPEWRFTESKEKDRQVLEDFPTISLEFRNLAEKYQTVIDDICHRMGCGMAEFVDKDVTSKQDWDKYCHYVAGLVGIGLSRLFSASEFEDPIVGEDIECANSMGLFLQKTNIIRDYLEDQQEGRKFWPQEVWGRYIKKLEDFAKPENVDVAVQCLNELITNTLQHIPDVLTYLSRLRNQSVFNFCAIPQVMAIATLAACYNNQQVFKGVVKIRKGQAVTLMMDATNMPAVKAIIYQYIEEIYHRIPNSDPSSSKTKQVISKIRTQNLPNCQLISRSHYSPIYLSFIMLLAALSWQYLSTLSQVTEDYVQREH
As to the kind of experiment: Inhibition of squalene synthase in mouse DWT6.11 cells assessed as sphingomyelin level at 5 uM after 14 to 18 hrs by fluorescence correlation spectroscopy relative to control. Also on record: scale not given: the % may be the effect or the level left.

The subject of test [12] is Jurkat. As to the kind of experiment: Inhibition of serine palmitoyltransferase in human Jurkat JA16 cells assessed as sphingomyelin level at 5 uM after 14 to 18 hrs by fluorescence correlation spectroscopy relative to control. Also on record: scale not given: the % may be the effect or the level left.
The target of test [13] is T2, Squalene synthase (Mus musculus). As to the kind of experiment: Inhibition of squalene synthase in mouse DWT6.11 cells assessed as cholesterol level at 5 uM after 14 to 18 hrs by fluorescence correlation spectroscopy relative to control. Also on record: scale not given: the % may be the effect or the level left.
Test [14] deals with COS-7. As to the kind of experiment: Inhibition of squalene synthase in african green monkey COS7 cells assessed as of cholesterol level at 5 uM after 14 to 18 hrs by fluorescence correlation spectroscopy relative to control. The settings on record: Chlorocebus aethiops. Also on record: scale not given: the % may be the effect or the level left.
The test system of test [15] is COS-7. As to the kind of experiment: Inhibition of squalene synthase in african green monkey COS7 cells assessed as cholesterol level at 5 uM after 14 to 18 hrs by fluorescence correlation spectroscopy relative to control. Particulars: Chlorocebus aethiops. On the set-up: scale not given: the % may be the effect or the level left.
Test [16] has as its target T1, Squalene synthase (Homo sapiens). The test is described as follows: Inhibition of squalene synthase in human Jurkat JA16 cells assessed as cholesterol level at 5 uM after 14 to 18 hrs by fluorescence correlation spectroscopy relative to control. Also on record: scale not given: the % may be the effect or the level left.

Each structure is given as a SMILES string. “And” between values parts separate entries of the source, which are not always exact repeats. Identical values can stand only once. The source made the active and inactive calls. The calls are words filed in the database; no cut-off is given here.

RAC-alpha serine/threonine-protein kinase (Mus musculus), sequence (P31750 whole entry): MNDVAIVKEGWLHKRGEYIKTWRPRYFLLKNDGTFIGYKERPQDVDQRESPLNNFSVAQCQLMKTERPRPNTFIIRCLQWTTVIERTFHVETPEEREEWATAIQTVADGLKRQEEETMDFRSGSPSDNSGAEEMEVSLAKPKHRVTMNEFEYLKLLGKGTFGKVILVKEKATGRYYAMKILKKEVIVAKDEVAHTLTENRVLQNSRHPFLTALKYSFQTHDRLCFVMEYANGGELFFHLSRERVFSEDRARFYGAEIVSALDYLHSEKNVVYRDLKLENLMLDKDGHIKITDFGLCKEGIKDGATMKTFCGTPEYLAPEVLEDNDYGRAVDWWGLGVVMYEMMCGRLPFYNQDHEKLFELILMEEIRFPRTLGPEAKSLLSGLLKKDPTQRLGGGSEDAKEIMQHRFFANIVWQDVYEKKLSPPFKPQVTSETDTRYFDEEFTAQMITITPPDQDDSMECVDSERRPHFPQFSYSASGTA

Turning to `CCCCCCC(=O)CCCCCC/C=C/C[C@@H](O)[C@H](O)[C@@](N)(CO)C(=O)O`, the inhibition result in the test filed under Mus musculus [1] is “inactive”. The Activity in the test filed under Mus musculus [2] was 98%; in the test filed under Mus musculus [3], 24%; with Jurkat [4], 0.9 ms and 0.8 um2/s; in the test with Jurkat [5], 28%; with COS-7 [6], 92%; in test [7] it was 97%. For the same compound, the Activity in the test on COS-7 [9] was 30%. The inhibition in test [8] turned out to be 51.2%; in [10] it was 50.8%.
As to `C=C(CC[C@]12O[C@H](C(=O)O)[C@@](O)(C(=O)O)[C@](C(=O)O)(O1)[C@H](OC(=O)/C=C/[C@@H](C)C[C@@H](C)CC)[C@H]2O)[C@@H](OC(C)=O)[C@H](C)Cc1ccccc1`, the Activity in test [11] stood at 103%; with Jurkat [12], 97%; in test [13], 64%; with COS-7 [14], 90%; with COS-7 [15], 73%; in test [16] it was 81%. Further, in the test listed under Mus musculus [1], the inhibition entry is “inactive”.
